# Shown are actives, neighbours in structure and some others; about 1.1% of the full set was active somewhere.
# LYPLA1 counter: LYPLA1 inhibitors, primary screen, counter-screen for PME1 inhibitor project, biochemical, fluorescence polarization, FP-Rh probe ABPP; AID 2174, 2009; Acyl-protein thioesterase 1 (Homo sapiens), O75608; recombinant LYPLA1; 0.16% of 320,000 active; inhibition, % at 5.9 µM;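 active means inhibition above the mean of all tested compounds plus 3 SD, set per campaign, cut at about 14% in these data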;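 further: inhibitors block serine hydrolase probe labeling of LYPLA1 so polarization falls; 0% = enzyme with DMSO and 100% = wells lacking LYPLA1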
# LYPLA2 counter: LYPLA2 inhibitors, primary screen, counter-screen for PME1 inhibitor project, biochemical, fluorescence polarization, FP-Rh probe ABPP | Acyl-protein thioesterase 2 (Homo sapiens), O95372 | recombinant LYPLA2 | inhibition, % at 5.9 µM | 0.38% of 320,000 active | AID 2177, 2009;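 active means inhibition above the screen-wide mean plus 3 SD, limit set per campaign, cut at about 26% in these data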;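 further: 0% = LYPLA2 with DMSO and 100% = wells lacking LYPLA2 enzyme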
# PREPL inh: PREPL enzyme inhibitors, primary screen, biochemical, fluorescence polarization | inhibition, % at 5.96 µM | AID 2751, 2010 | recombinant PREPL, fluorescence polarization activity-based probe | 0.68% of 320,000 active | Prolyl endopeptidase-like (Homo sapiens), Q4J6C6; in the data active means inhibition above about 43%;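 further: 0% = enzyme with DMSO and 100% = wells lacking enzyme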
# proCasp3 act: activators of human procaspase-3 D3A mutant, primary screen, biochemical, absorbance, PC-3 D3A mutant, single concentration | 0.11% of 330,000 active | Caspase-3 (Homo sapiens), P42574 | recombinant procaspase-3 D3A, Ac-DEVD-pNA absorbance 405 nm | activation, % at 8.5 µM;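 active means activation above the mean of all tested compounds plus 3 SD, cut at about 21% in these data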;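 further: 0% = DMSO alone and 100% = DMSO wells spiked with extra 5 µM PC-3 D3A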
# Target sequence (P42574 whole entry D9A/D28A/D175A): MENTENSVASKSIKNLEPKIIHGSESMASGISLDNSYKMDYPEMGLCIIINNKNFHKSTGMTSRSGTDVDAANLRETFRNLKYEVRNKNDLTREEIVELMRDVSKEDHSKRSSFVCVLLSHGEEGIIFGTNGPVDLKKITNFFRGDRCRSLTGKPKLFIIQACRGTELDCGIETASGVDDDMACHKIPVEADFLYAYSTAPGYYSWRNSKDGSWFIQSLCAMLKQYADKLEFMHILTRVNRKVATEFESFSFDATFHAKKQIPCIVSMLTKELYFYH
#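 Assay system: Autoprocessing-dead procaspase-3 D3A mutant enzyme; also added: Ac-DEVD-pNA; doses: one concentration, 8.5 µM nominal, 0.8% DMSO; times: 1 h compound preincubation, 2 h substrate hydrolysis at 25 °C; technique: 405 nm absorbance of p-nitroaniline, reads at 0 and 120 min; measure: % activation between DMSO and enzyme-spiked controls; repeats: single replicate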
# procasp7 counter: procaspase-7 activators, primary screen, counter-screen for procaspase-3 activator project, biochemical, absorbance, HTS, human; Caspase-7 (Homo sapiens), P55210; recombinant procaspase-7, Ac-DEVD-pNA absorbance 405 nm; D23A/D198A/D206A triple mutant, cannot self-cleave; scale: DMSO 0, 5 µM enzyme 100; activation, % at 8.5 µM; 0.093% of 330,000 active; AID 463210, 2010;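 active means percent activation above the screen-wide mean plus 3 SD, cut at about 25% in these data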
# Target sequence (P55210 whole entry D23A/D198A/D206A): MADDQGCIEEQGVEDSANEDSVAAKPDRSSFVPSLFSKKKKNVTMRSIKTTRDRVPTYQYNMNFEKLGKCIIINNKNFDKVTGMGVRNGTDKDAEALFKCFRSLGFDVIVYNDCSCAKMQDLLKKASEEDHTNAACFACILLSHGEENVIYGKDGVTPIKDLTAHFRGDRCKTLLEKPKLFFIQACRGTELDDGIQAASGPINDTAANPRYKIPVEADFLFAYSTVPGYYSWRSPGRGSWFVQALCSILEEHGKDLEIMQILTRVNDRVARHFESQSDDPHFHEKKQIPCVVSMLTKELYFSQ
#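 Detection: p-Nitroaniline absorbance at 405 nm, read at 0 and 120 min; system: Uncleavable procaspase-7 mutant enzyme; evaluation: % activation from two-timepoint absorbance difference, scaled to controls; times: 1 h enzyme–compound preincubation and 2 h substrate reaction, both 25 °C; buffer or medium: Zinc-free HEPES pH 7.4 with 300 mM NaCl, 0.01% Triton X-100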
# LYPLA2 conf: LYPLA2 inhibitors, retest, confirmation, counter-screen for PME1 inhibitor project, biochemical, fluorescence polarization, FP-Rh probe ABPP; shares compounds with LYPLA2 counter; recombinant LYPLA2; inhibition, % at 5.9 µM; 72% of 1,100 active; AID 2232, 2010;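 active means mean inhibition across replicates above the hit cutoff set in the primary screen, cut at about 26% in these data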;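 further: blocked labeling of the enzyme by serine hydrolase FP-Rh probe lowers polarization; 0% = enzyme with DMSO and 100% = wells lacking LYPLA2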
# LYPLA2 gel ABPP: LYPLA2 inhibitors in proteome, late-stage follow-up, gel-based competitive ABPP, fluorescence, assay provider; 30% of 150 active; rhLYPLA2 in mouse brain proteome, gel ABPP FP-Rh; inhibition, % at 20 µM; shares compounds with LYPLA2 counter; AID 652029, 2013;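 active means inhibition of LYPLA2 enzyme probe labeling above about 50%, limit read from the data; inactive means inhibition below that limit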;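 further: loss of FP-Rh probe labeling of the LYPLA2 gel band measured as band density; 0% = DMSO only control band and 100% = blank gel background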
# The depositor's hits bear a star; · = not tested or not shown.
SMILES,LYPLA1 counter,LYPLA2 counter,PREPL inh,proCasp3 act,procasp7 counter,LYPLA2 conf,others
COCCCNC1=C(Cl)C(=O)c2ccccc2C1=O,0.4,-1.6,5.3,7.5,0.7,·,
CO/N=C/c1ccc(N2CCN(C(=O)c3cccc(C(F)(F)F)c3)CC2)c([N+](=O)[O-])c1,5.0,87.5*,-21.0,-2.5,3.6,85.5*,
CC(Oc1ccc(F)cc1)C(=O)N(CCC1=CCCCC1)c1c(N)n(Cc2ccccc2)c(=O)[nH]c1=O (stereo not drawn),0.7,1.5,4.5,-0.4,1.9,·,
COc1ccc(-c2cc(C)no2)cc1S(=O)(=O)N1CCN(c2cccc(C)c2)C(C)C1 (stereo not drawn),-3.8,31.7*,2.9,-5.7,11.5,31.5*,
COc1ccccc1NC(=O)CSc1nc2nccnc2c(=O)n1Cc1cccs1,-2.8,26.9*,-1.1,-0.5,-7.6,-3.7,
Cc1ccc(N2C(=O)c3ccc(C(=O)N4CCN(Cc5ccccc5)CC4)cc3C2=O)cc1,1.5,32.6*,13.2,4.6,-0.3,27.1*,
CCc1nnc(NS(=O)(=O)c2ccc(N/C=C(\C=O)c3nc4cc(Cl)ccc4o3)cc2)s1,-0.3,29.3*,1.5,-10.2,2.5,42.6*,
CN(C)CCNC(=O)c1nn(C)c2c1CCc1ccccc1-2,-1.4,-1.1,-16.9,2.9,10.7,·,
CC(C)C(NC(=O)c1ccc(Cl)cc1Cl)C(=O)N1CCN(S(=O)(=O)c2ccccc2)CC1 (stereo not drawn),·,·,31.6,1.7,-3.6,·,
CCCCCC1CC(CC(=O)O)C(=O)O1 (stereo not drawn),-0.3,1.3,12.2,0.3,0.8,·,
CC(C)C(NC(=O)c1ccccc1NC(=O)c1ccccc1)C(=O)NCCCn1ccnc1 (stereo not drawn),4.0,28.6*,1.3,-7.6,-9.3,-0.9,
Cc1cc(NC(=O)CCC(=O)N(CC(=O)NC2CCCC2)c2cccc(F)c2)no1,-3.2,1.1,-2.4,5.4,7.0,·,
COc1ccc(OC)c(-c2cc(C(=O)Nc3c(C)nn(Cc4ccccc4C)c3C)no2)c1,11.1,63.7*,2.6,10.5,7.6,54.6*,LYPLA2 gel ABPP=50.0*
O=C(O)COn1c(-c2ccccc2)nc2ccc(Cl)cc21,1.1,2.6,7.5,11.8,3.4,·,
CC(=O)c1ccc(N2CCN(C(=O)C3CCN(S(=O)(=O)c4cccs4)CC3)CC2)cc1,4.2,28.7*,11.5,-9.8,3.5,29.2*,
COc1ccc(-c2[nH]c3ccccc3c2SCCNC(=O)c2cc3ccccc3oc2=O)cc1,-13.1,-12.9,17.4,4.1,0.8,·,
COc1ccc2c(CC(=O)Nc3ccc(OC)c(S(=O)(=O)N4CCOCC4)c3)coc2c1,-4.6,4.2,28.5,11.5,1.5,·,
CNc1ccccc1C(=O)OC,1.7,4.6,-2.4,-2.7,-8.0,·,
C#CCOCCOCCOCCNc1nc(N2CCN(C(=O)CCCCCCCCCCNC(=O)[C@@H](CCSC)n3cc(CCO)nn3)CC2)nc(N2CCN(C(=O)CCCCCCCCCCNC(=O)[C@H]([C@@H](C)CC)n3cc(CCCCN=C(N)N)nn3)CC2)n1,-42.8,-53.5,40.0,-4.1,7.8,·,
CCOc1ccc(CCNC(=O)Cc2ccc(NC3=NC4CS(=O)(=O)CC4S3)cc2)cc1OCC (stereo not drawn),1.9,-5.5,-1.4,0.4,-5.3,·,
CCC(=O)N(Cc1cc2cc(OC)ccc2[nH]c1=O)c1ccc(C)cc1,1.9,6.1,3.0,-1.8,11.5,·,
CCc1ccc(S(=O)(=O)N2CCN(c3ncccn3)CC2)cc1,-4.0,-1.6,-63.1,1.8,-4.8,·,
O=C(COC(=O)c1nc(Cl)ccc1Cl)NCCc1ccccc1,-2.0,-3.8,-3.8,-4.1,-1.0,·,
COc1cc(/C=N\NC(=O)c2ccccc2F)ccc1Oc1ccc([N+](=O)[O-])cn1,-1.6,30.6*,-50.9,-7.6,3.6,23.5,
Oc1ccc2ccccc2c1N=Nc1ccc(F)cc1,5.3,28.5*,-36.6,-2.4,-9.2,-122.7,
SMILES,LYPLA1 counter,LYPLA2 counter,PREPL inh,proCasp3 act,procasp7 counter,LYPLA2 conf,others
Cc1cc(OCC(=O)Nc2ccc(S(=O)(=O)N3CCN(C)CC3)cc2)ccc1Cl,-8.2,5.7,6.0,0.4,2.0,·,
CN(Cc1nc(-c2ccncc2)no1)S(=O)(=O)c1ccc(Cl)cc1,2.1,28.3*,-2.6,5.4,-2.1,30.4*,
CCCC(=O)Nc1ccc(NC(=S)NC(=O)c2ccccc2[N+](=O)[O-])cc1,2.2,29.7*,7.2,-4.9,-8.1,31.1*,
COc1ccc(-c2cc(-c3ccco3)[nH]c(=O)c2C#N)cc1OC,-1.2,1.1,2.1,1.7,0.3,·,
COc1ccc(N2CCN(C(=O)C3CCN(S(=O)(=O)c4ccccc4)CC3)CC2)cc1,-1.9,37.5*,4.5,5.7,-5.6,44.1*,
COc1cc(OC)cc(C(=O)Nc2ccc(N3CCN(C(=O)c4cccs4)CC3)cc2)c1,0.6,1.1,20.3,-2.5,-4.4,·,
Cc1cc(N/N=C/c2c(O)ccc3ccccc23)nc(-c2ccccc2O)n1,3.9,45.7*,27.7,1.6,2.2,-14.8,
O=C(c1ccc(N2CCCC2=O)cc1)N1CCN(c2ccc(Cl)cc2)CC1,0.5,53.2*,7.7,1.2,0.3,54.8*,LYPLA2 gel ABPP=40.0
Cc1cc(OCC(=O)Nc2ccc(CN3CCOCC3)cc2)c2c(C)cc(=O)oc2c1,1.7,42.8*,-2.1,4.8,4.3,48.0*,
COc1ccc(C(=O)NC(=S)Nc2ccc(Cc3ccncc3)cc2)cc1,-1.4,31.9*,-8.6,-0.5,-17.2,35.0*,
COc1ccc(CCN2C(=O)CC(NNc3ccc([N+](=O)[O-])cc3)C2=O)cc1OC (stereo not drawn),0.6,51.2*,1.4,-11.1,-3.4,53.6*,LYPLA2 gel ABPP=17.0
O=C(O)CSc1cc(NS(=O)(=O)c2ccc(Br)cc2)c2ccccc2c1O,8.5,37.5*,9.5,-17.8,-20.5,20.5,
CCCCCCC1CC(CCC(=O)Nc2ccc([N+](=O)[O-])cc2)C(=O)O1 (stereo not drawn),-1.1,14.1,-11.9,-8.8,7.7,·,
